Results as given in ChEMBL document CHEMBL1131474, “Asymmetric synthesis and pharmacology of methylphenidate and its para-substituted derivatives” (J Med Chem, 1998).

Tests used:
Type in all cases: functional
Rattus norvegicus [1] = species on record: Rattus norvegicus; experiment: Ability to inhibit the uptake of dopamine [3H]DA in to rat brain synaptosomes
Procedure, shortened: (§1)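 Crude S1 synaptosomes from male Sprague–Dawley rat frontal/temporal cortex and striatum (sucrose–Tris–glucose, pH 7.4; 1000g, 15 min, 4 °C). Five drug levels, triplicate, with [3H]DA 25 nM or [3H]l-NE 50 nM final, in pargyline-containing Tris saline buffer. Preincubation 5 min, then 5 min uptake at 37 °C. Filtered, counted by scintillation, 0 °C uptake subtracted. IC50 read from sigmoidal fit.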

Rattus norvegicus [2] = species on record: Rattus norvegicus; experiment: Ability to inhibit the uptake of norepinephrine [3H]-NE in to rat brain synaptosomes; procedure, shortened: as §1
[3] = Eudisimic ratio for DA uptake is the ratio of the IC50 values l-isomer and d-isomer
Procedure, shortened: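 Eudismic ratio: IC50 of the l-isomer divided by IC50 of the d-isomer for each enantiomeric pair. IC50s came from rat synaptosomal [3H]DA or [3H]l-NE uptake, with five drug concentrations in triplicate and 5 min at 37 °C.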

| SMILES | IC50 (Rattus norvegicus [1]) [nM] | IC50 (Rattus norvegicus [2]) [nM] | Eudismic ratio [3] |
| --- | --- | --- | --- |
| COC(=O)C(c1ccccc1)C1CCCCN1 (racemic) [METHYLPHENIDATE] | 438 | 171 |  |
| COC(=O)[C@H](c1ccc(Br)cc1)[C@H]1CCCCN1 | 22.5 | 9.34 |  |
| COC(=O)[C@@H](c1ccc(OC)cc1)[C@@H]1CCCCN1 | 3590 | 1300 |  |
| COC(=O)[C@@H](c1ccccc1)[C@@H]1CCCCN1 | 1470 | 876 |  |
| COC(=O)[C@H](c1ccc(OC)cc1)[C@H]1CCCCN1 | 205 | 73 | 17.5 |
| COC(=O)[C@@H](c1ccc(Br)cc1)[C@@H]1CCCCN1 | 408 | 248 |  |
| COC(=O)[C@H](c1ccccc1)[C@H]1CCCCN1 [DEXMETHYLPHENIDATE] | 171 | 128 |  |
